The source of these data is ChEMBL document CHEMBL2176974, “A bactericidal guanidinomethyl biaryl that alters the dynamics of bacterial FtsZ polymerization” (J Med Chem, 2012).

≈ marks a conversion by molar mass, not a printed value. Calls of active or inactive are those of the source. The calls are words filed in the database; no cut-off is given here.

In assay [1] the test system is Staphylococcus aureus. In words: microbe, parasite or virus in culture. The format is functional. The following applies: 8325-4, 24 h.
Assay [2] concerns Enterococcus faecalis. Nature of the assay: microbe, parasite or virus in culture. It is filed as functional. The following applies: ATCC 51575, 24 h.
Assay [3] concerns Staphylococcus aureus. Nature of the assay: Antimicrobial activity against methicillin-resistant Staphylococcus aureus Mu3 incubated for 24 hrs by broth microdilution method. It is filed as functional. The following applies: Mu3, 24 h. For orientation: Broth dilution looks for growth in wells or tubes with falling amounts of substance.
In assay [4] the test system is Enterococcus faecalis. In words: microbe, parasite or virus in culture. It is filed as functional. The note with it: ATCC 19433, 24 h.
The subject of assay [5] is Staphylococcus aureus. Nature of the assay: microbe, parasite or virus in culture. The format is functional. The following applies: ATCC 49951, 24 h.
Assay [6] concerns Staphylococcus aureus. Nature of the assay: microbe, parasite or virus in culture. The note with it: ATCC 33591, 24 h. It is filed as functional.
Assay [7] addresses T1, Cell division protein FtsZ (Staphylococcus aureus) (UniProt P0A031).
T1 sequence (whole entry): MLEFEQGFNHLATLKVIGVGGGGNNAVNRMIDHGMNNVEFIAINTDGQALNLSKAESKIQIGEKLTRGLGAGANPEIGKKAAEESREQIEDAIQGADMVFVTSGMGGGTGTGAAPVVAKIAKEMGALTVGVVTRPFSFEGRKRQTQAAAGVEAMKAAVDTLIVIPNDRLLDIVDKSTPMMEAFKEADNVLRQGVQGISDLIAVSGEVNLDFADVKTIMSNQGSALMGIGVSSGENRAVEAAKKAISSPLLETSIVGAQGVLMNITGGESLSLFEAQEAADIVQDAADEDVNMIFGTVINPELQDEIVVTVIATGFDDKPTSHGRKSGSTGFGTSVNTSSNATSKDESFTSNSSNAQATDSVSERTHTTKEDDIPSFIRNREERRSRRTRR
Nature of the assay: Stimulation of Staphylococcus aureus FtsZ self-polymerization at 40 ug/mL by microtiter plate-based light scattering assay.

For assay [8], the target named is T2, Cell division protein FtsZ (Escherichia coli K-12) (UniProt P0A9A6).
T2 sequence (whole entry): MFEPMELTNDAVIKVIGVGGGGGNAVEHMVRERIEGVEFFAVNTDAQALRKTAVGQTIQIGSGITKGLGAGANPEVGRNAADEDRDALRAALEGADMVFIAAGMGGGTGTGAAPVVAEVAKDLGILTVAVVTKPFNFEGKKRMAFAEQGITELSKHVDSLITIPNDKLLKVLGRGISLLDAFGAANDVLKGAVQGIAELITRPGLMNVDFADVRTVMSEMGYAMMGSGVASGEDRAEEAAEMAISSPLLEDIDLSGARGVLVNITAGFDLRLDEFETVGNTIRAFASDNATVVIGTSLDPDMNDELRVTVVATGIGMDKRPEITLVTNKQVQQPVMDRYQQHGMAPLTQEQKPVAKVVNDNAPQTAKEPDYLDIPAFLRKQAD
Nature of the assay: Stimulation of Escherichia coli FtsZ self-polymerization at 40 ug/mL by microtiter plate-based light scattering assay.

For assay [9], the system named is Escherichia coli. Nature of the assay: Antimicrobial activity against ESBL producing Escherichia coli ATCC BAA-201 expressing TEM3 lactamase incubated for 24 hrs by broth microdilution method. It is filed as functional. The note with it: ATCC BAA-201, 24 h. In a few lines: (§1)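 CLSI broth microdilution. Log-phase bacteria at 10⁵ CFU/mL were exposed to 2-fold serial dilutions (64 to 0.016 μg/mL) in cation-adjusted Mueller-Hinton broth, 5% defibrinated sheep blood added for Streptococcus. Incubated aerobically 24 h at 37 °C. Growth read as OD600; MIC taken as the lowest concentration giving 90% growth inhibition.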

Assay [10] relates to Escherichia coli. Nature of the assay: Antimicrobial activity against Escherichia coli W4573 incubated for 24 hrs by broth microdilution method. It is filed as functional. The note with it: W4573, 24 h. In a few lines:
as §1

The test system of assay [11] is Escherichia coli. Nature of the assay: Antimicrobial activity against Escherichia coli N43 expressing AcrAB efflux pump mutant incubated for 24 hrs by broth microdilution method. The note with it: N43, 24 h. It is filed as functional.
Assay [12] can be described thus: Binding affinity to Enterococcus faecalis FtsZ at 25 degC by fluorescence anisotropy assay. Background: Polarisation of emitted light reports the rotation of a fluorescent probe.
The test system of assay [13] is Enterococcus faecalis. In words: Stimulation of Enterococcus faecalis FtsZ self-polymerization at 40 ug/mL by microtiter plate-based light scattering assay. The gist of the method: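 Purified E. faecalis FtsZ (10 μM) mixed with compound (0–40 μg/mL) and 1 mM GTP in 50 mM Tris-HCl pH 7.4, 50 mM KCl, 2 mM magnesium acetate, 10 mM CaCl2. Polymerization followed continuously as light scattering (A340) at 25 °C over 400 min.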

Assay [14] deals with T3, Cell division protein FtsZ (Staphylococcus aureus, UniProt P0A031).
T3 sequence (P0A031 whole entry): T1 sequence (whole entry)
Nature of the assay: Binding affinity to Staphylococcus aureus FtsZ expressed in Escherichia coli BL21 (DE3) at 25 degC by fluorescence anisotropy assay. The gist of the method:
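Intrinsic compound fluorescence anisotropy. Compound at 5 μM was titrated with 0–25 μM FtsZ in 50 mM Tris·HCl pH 7.4, 50 mM KCl, 2 mM magnesium acetate. Samples were incubated 5 min at 25 °C, excited at 245 nm with emission at 318 nm, and G-corrected. Runs were in triplicate and averaged. Kd was obtained by nonlinear least-squares fit. SaFtsZ was expressed in E. coli BL21(DE3) and purified by ammonium sulfate, MonoQ and Superdex-200.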

For assay [15], the target named is T4, Cell division protein FtsZ (Escherichia coli K-12, UniProt P0A9A6).
T4 sequence (P0A9A6 whole entry): T2 sequence (whole entry)
Nature of the assay: Binding affinity to Escherichia coli FtsZ at 25 degC by fluorescence anisotropy assay.

Assay [16] has as its system Staphylococcus aureus. Nature of the assay: microbe, parasite or virus in culture. The format is functional. The note with it: 8325-4, 24 h. The source holds these as a separate data set.
Assay [17] concerns Staphylococcus aureus. Nature of the assay: Antimicrobial effect against 3x10^9 CFU/ml methicillin-sensitive Staphylococcus aureus 8325-4 at 4 to 32 times MIC assessed as incidence of colonies growth measured after 24 incubation by large inoculation approach based drug resistance detection method. The format is functional, organism-based. The gist of the method:
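Inoculum count checked on nonselective plates. Incubated at 37 °C and examined after 24 h and daily thereafter. Mutation frequency = colonies on selective plates / total bacteria plated.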

On to `CCC[C@@H]1C[C@@H](C(=O)N[C@@H]([C@H]2O[C@H](SC)[C@H](O)[C@@H](O)[C@H]2O)[C@H](C)Cl)N(C)C1.Cl` [CLINDAMYCIN HYDROCHLORIDE], for which the MIC against Staphylococcus aureus [1] was 0.031 µg/mL; in the assay on Enterococcus faecalis [2] it was over 64 µg/mL; in the assay with Staphylococcus aureus [3], over 64 µg/mL; against Enterococcus faecalis [4], 2 µg/mL; with Staphylococcus aureus [5], 0.063 µg/mL; in the assay with Staphylococcus aureus [6], over 64 µg/mL. Moreover, in [7], the outcome was inactive.
For the molecule `Cc1onc(-c2ccccc2Cl)c1C(=O)N[C@@H]1C(=O)N2[C@@H]1SC(C)(C)[C@@H]2C(=O)[O-].[Na+]` [OXACILLIN SODIUM SALT], the MIC against Staphylococcus aureus [1] is 0.063 µg/mL; against Enterococcus faecalis [2] it was 64 µg/mL; in the assay with Staphylococcus aureus [3] it was over 64 µg/mL; against Enterococcus faecalis [4], 8 µg/mL; in the assay with Staphylococcus aureus [5] it was 0.25 µg/mL; against Staphylococcus aureus [6] it was over 64 µg/mL. In assay [7], the outcome was inactive.
`CC1(C)S[C@@H]2[C@H](NC(=O)[C@H](N)c3ccccc3)C(=O)N2[C@H]1C(=O)[O-].[Na+]` [AMPICILLIN SODIUM]: in assay [8], the outcome was inactive. The MIC in the assay with Escherichia coli [9] was over 64 µg/mL; in the assay with Escherichia coli [10], 4 µg/mL.
For the molecule `CC(C)(C)c1ccc(-c2ccnc(CNC(=N)N)c2)cc1`, the MIC in the assay with Escherichia coli [11] was 8 µg/mL (≈ 28.3 µM); against Staphylococcus aureus [1], 8 µg/mL (≈ 28.3 µM); in the assay with Enterococcus faecalis [2], 64 µg/mL (≈ 227 µM); in the assay on Staphylococcus aureus [3] it was 8 µg/mL (≈ 28.3 µM); against Enterococcus faecalis [4] it was 32 µg/mL (≈ 113 µM); with Staphylococcus aureus [5] it was 8 µg/mL (≈ 28.3 µM). Further, the MIC in the assay on Escherichia coli [9] came out at 64 µg/mL (≈ 227 µM); in the assay with Escherichia coli [10], 64 µg/mL (≈ 227 µM); in the assay on Staphylococcus aureus [6] it was 16 µg/mL (≈ 56.7 µM). Further, the Kd result in assay [12], in assay [14] and in [15] was “Not Active” each time. The outcome (in [8]; in the assay on Enterococcus faecalis [13]; in assay [7]) was inactive.
On to `CC[C@H]1OC(=O)[C@H](C)[C@@H](O[C@H]2C[C@@](C)(OC)[C@@H](O)[C@H](C)O2)[C@H](C)[C@@H](O[C@@H]2O[C@H](C)C[C@H](N(C)C)[C@H]2O)[C@](C)(O)C[C@@H](C)C(=O)[C@H](C)[C@@H](O)[C@]1(C)O` [ERYTHROMYCIN], for which the MIC against Staphylococcus aureus [1] was 0.125 µg/mL (≈ 0.17 µM); with Enterococcus faecalis [2], over 64 µg/mL; against Staphylococcus aureus [3] it was over 64 µg/mL; against Enterococcus faecalis [4] it was 1 µg/mL (≈ 1.36 µM); against Staphylococcus aureus [5], 0.25 µg/mL (≈ 0.341 µM); in the assay on Staphylococcus aureus [6], over 64 µg/mL. Moreover, the MBC in the assay with Staphylococcus aureus [16] came to 32 µg/mL (≈ 43.6 µM).
With `CC(C)(C)c1ccc(-c2cc(CNC(=N)N)ncn2)cc1`, the MIC with Escherichia coli [11] is 32 µg/mL (≈ 113 µM); against Staphylococcus aureus [1], 64 µg/mL (≈ 226 µM); against Enterococcus faecalis [2], over 64 µg/mL; in the assay on Staphylococcus aureus [3], 32 µg/mL (≈ 113 µM); against Enterococcus faecalis [4], over 64 µg/mL; in the assay with Staphylococcus aureus [5] it was 32 µg/mL (≈ 113 µM). Besides, the MIC is over 64 µg/mL in the assay on Escherichia coli [9], over 64 µg/mL against Escherichia coli [10] and 64 µg/mL (≈ 226 µM) against Staphylococcus aureus [6]. Further, the Kd entry in assay [12], in [14] and in assay [15] was “Not Active” each time. Further, the result (in [8]; with Enterococcus faecalis [13]; in assay [7]) was inactive.
On to `CO[C@H]1/C=C/O[C@@]2(C)Oc3c(C)c(O)c4c(O)c(c(/C=N/N5CCN(C)CC5)c(O)c4c3C2=O)NC(=O)/C(C)=C\C=C\[C@H](C)[C@H](O)[C@@H](C)[C@@H](O)[C@@H](C)[C@H](OC(C)=O)[C@@H]1C`, for which, in the assay on Staphylococcus aureus [17], the outcome was inactive.
For `NCC[C@H](O)C(=O)N[C@@H]1C[C@H](N)[C@@H](O[C@H]2O[C@H](CN)[C@@H](O)[C@H](O)[C@H]2O)[C@H](O)[C@H]1O[C@H]1O[C@H](CO)[C@@H](O)[C@H](N)[C@H]1O.O=S(=O)(O)O`, the MIC with Escherichia coli [11] was 1 µg/mL; with Escherichia coli [9], over 64 µg/mL; in the assay with Escherichia coli [10], 2 µg/mL.
